Published values from different studies.
Each line is one published result; the experiments were not run side by side.
Target: SRSF protein kinase 2 (SRPK2, Homo sapiens, UniProt P78362)

Structure (SMILES)	observed	mode	technique	tested at	measurement	value
C[C@@H]1CCN(C(=O)CC#N)C[C@@H]1N(C)c1ncnc2[nH]ccc12	cell-free assay	inhibitor		0.5 µM	remaining signal	90.7%
CCC1(CC)NC(=O)c2c(c3ccc(Cl)c(Cl)c3n2C)C1C#N (centres unmarked)	thermal stability		DSF	10 µM	ΔTm	0.1 °C
COc1cc(-c2cc(-c3ccc(N4CCNCC4)cc3)cnc2C)cc(OC)c1OC	enzyme activity	inhibitor		1 µM	inhibition	2%
Cn1c2c(c3ccc(Cl)c(Cl)c31)C(C#N)C1(CCNCC1)NC2=O (racemic)	thermal stability		DSF	10 µM	ΔTm	2.4 °C
CO[C@@H](C)c1c(Nc2ccc([C@H](N(C)C(=O)C3CCS(=O)(=O)CC3)C(F)(F)F)cc2)cnc2cc(Cl)nn12	cell-free assay		competition with immobilised ligand	1 µM	remaining binding	100%
CCN(CC)CCNC(=O)c1c(C)[nH]c(/C=C2\C(=O)Nc3ccc(F)cc32)c1C	enzyme activity	inhibitor		10 µM	inhibition	37%
CCOCCn1cc(C(=O)Nc2ccc(-n3nc(-c4cccnc4)cc3C(F)(F)F)cn2)ccc1=O	cell-free assay		competition with immobilised ligand	1 µM	remaining binding	100%
Cn1c2c(c3ccccc31)C(C#N)C(C)(C)NC2=O (centres unmarked)	thermal stability		DSF	10 µM	ΔTm	0 °C
CNCc1ccccc1-c1csc([C@@H](C)Nc2nc(C)nc3cc(OC)c(OC)cc23)c1	cell-free assay		competition with immobilised ligand	1 µM	remaining binding	61%
CCCS(=O)(=O)Nc1ccc(F)c(C(=O)c2c[nH]c3ncc(-c4ccc(Cl)cc4)cc23)c1F	enzyme activity	inhibitor		1 µM	inhibition	< 10%
CCN(CC)c1ccc(C2=NNC(=O)CC2C)cc1[N+](=O)[O-] (centres unmarked)	enzyme activity	inhibitor		10 µM	remaining activity	100%
N#CCCc1ccc2c(c1)-c1[nH]c3ccc([N+](=O)[O-])cc3c1CC(=O)N2	cell-free assay			0.5 µM	remaining signal	109%
Cc1cc(NC(=O)c2cccc3cc(-c4cccc5[nH]nc(N)c45)ccc23)ccc1F	enzyme activity	inhibitor		0.1 µM	activity vs control	103%
Cc1ccc(C(=O)Nc2ccc(CN3CCN(C)CC3)c(C(F)(F)F)c2)cc1C#Cc1cnc2cccnn12	enzyme activity	inhibitor		23.5 nM	remaining activity	94%
O=C(Nc1cnn(-c2csc(C(=O)NC3COC3)c2)c1)Nc1ccccc1Cl	enzyme activity	inhibitor		5 µM	remaining activity	95.6%
N#CC1(c2ccccn2)CCN(Cc2cc(C(=O)N3CCCC3)c(=O)n3ccccc23)CC1	cell-free assay		competition with immobilised ligand	1 µM	remaining binding	84%

Structure (SMILES)	observed	mode	technique	tested at	measurement	value
CC(C1CC1)n1cnc2c(NCc3cccc(C(F)(F)F)c3)nc(NCCN(C)C)nc21 (centres unmarked)	enzyme activity	inhibitor		5 µM	inhibition	> 50%
COc1cc(Cl)c(C(=O)N[C@@H](CN[C@H]2CC[C@@H](N)CC2)Cc2ccc(C#N)cc2)cc1-c1ccc(CN[C@H](C)c2ccc(C)cc2)o1	enzyme activity	inhibitor		1 µM	remaining activity	98%
Cc1ccc(Nc2nccc(N(C)c3ccc4c(C)n(C)nc4c3)n2)cc1S(N)(=O)=O	enzyme activity	inhibitor		10 µM	inhibition	4%
COc1cc2ncnc(Nc3ccc(Oc4ccccc4)c(C)c3C)c2cc1OC	enzyme activity	inhibitor		1 µM	inhibition	-3%
Nc1ncnc2occ(-c3ccc(NC(=O)Nc4cc(C(F)(F)F)ccc4F)cc3)c12	cell-free assay	inhibitor		20 µM	remaining signal	100%
Cn1c2c(c3ccc(Cl)c(Cl)c31)C(C#N)C1(CCOCC1)NC2=O (centres unmarked)	thermal stability		DSF	10 µM	ΔTm	0.2 °C
O=C(O)c1cc(-c2ccc(C3CCNCC3)cc2)c2ccc(-c3ccc(C(F)(F)F)cc3)cc2c1	cell-free assay		competition with immobilised ligand	1 µM	remaining binding	100%
CC(C)(C)c1nc2c(s1)c1nc(N)ncc1c1ccc(NS(=O)(=O)c3c(F)cccc3F)c(F)c12	enzyme activity	inhibitor	radiometric	1 µM	remaining activity	108%
CNC(=O)c1cc(Oc2ccc(NC(=O)Nc3ccc(Cl)c(C(F)(F)F)c3)cc2)ccn1	enzyme activity	inhibitor		10 µM	inhibition	12%
CNC(=O)c1ccc(Nc2ncc(C(F)(F)F)c(NCc3nccnc3N(C)S(C)(=O)=O)n2)cc1	cell-free assay		competition with immobilised ligand	0.1 µM	remaining binding	100%
C#Cc1cccc(Nc2ncnc3cc(OCCOC)c(OCCOC)cc23)c1	cell-free assay			0.5 µM	remaining signal	101%
CCCOc1ccc(OC)c(F)c1C(=O)c1ccc(C(=O)N[C@@H]2CNC[C@H]2NC(=O)c2ccc3[nH]ncc3c2)cc1	enzyme activity	inhibitor		10 µM	remaining activity	93%
CC1(C)NC(=O)c2[nH]c3c(Cl)c(Cl)ccc3c2C1C#N (centres unmarked)	thermal stability		DSF	10 µM	ΔTm	0.4 °C
C[C@@H]1CN(c2cc(-c3n[nH]c4ccc(OC5(C)CC5)cc34)ncn2)C[C@H](C)O1	cell-free assay		competition with immobilised ligand	0.1 µM	remaining binding	79%
Cn1c2c(c3ccc(Cl)c(Cl)c31)C(C#N)C1(CCCC1)NC2=O (centres unmarked)	thermal stability		DSF	10 µM	ΔTm	0 °C
CNC(=O)Nc1ccc2c(c1)[C@@]1(CC2)OC(=O)N(CC(=O)N(Cc2ccc(F)cc2)[C@@H](C)C(F)(F)F)C1=O	cell-free assay		competition with immobilised ligand	1 µM	remaining binding	100%
